Measurements as given in the M2OR odorant receptor database.
Where a chain is given by its changes, count along the chain named.

Legend:
Conditions in all cases: stereoisomer not certain
OR1D4 (Homo sapiens) = target: T1, OR1D4 (Homo sapiens) (UniProt P47884)
T1 sequence (whole entry): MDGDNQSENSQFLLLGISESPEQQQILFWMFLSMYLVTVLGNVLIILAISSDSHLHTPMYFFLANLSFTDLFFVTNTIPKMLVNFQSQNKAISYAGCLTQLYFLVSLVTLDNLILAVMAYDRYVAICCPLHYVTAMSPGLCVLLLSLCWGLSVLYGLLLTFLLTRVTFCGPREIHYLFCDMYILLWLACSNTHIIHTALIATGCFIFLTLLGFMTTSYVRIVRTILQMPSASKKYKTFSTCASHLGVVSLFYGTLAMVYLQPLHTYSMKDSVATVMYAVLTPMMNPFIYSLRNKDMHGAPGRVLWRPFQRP
In short: (§1)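 Each receptor–molecule pair is labelled responsive or non-responsive (inactive) according to whether the original authors judged the measured signal statistically different from baseline. The data were taken from the main text and supplementary material of published papers and checked for typos and inconsistencies. Assay methods differed by source, with transient luciferase assays in mammalian cell lines being common.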

OR1D5 (Homo sapiens) = target: T2, OR1D5 (Homo sapiens) (UniProt P58170)
T2 sequence (whole entry): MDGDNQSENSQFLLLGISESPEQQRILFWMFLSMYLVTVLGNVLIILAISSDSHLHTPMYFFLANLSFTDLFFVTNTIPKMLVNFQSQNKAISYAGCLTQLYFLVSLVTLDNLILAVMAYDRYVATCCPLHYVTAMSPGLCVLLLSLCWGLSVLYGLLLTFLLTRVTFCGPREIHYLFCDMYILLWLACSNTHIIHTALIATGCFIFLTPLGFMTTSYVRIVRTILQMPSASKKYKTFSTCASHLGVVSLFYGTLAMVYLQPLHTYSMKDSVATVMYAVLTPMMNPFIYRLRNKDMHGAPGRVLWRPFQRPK
In short: as §1

OR1E1 (Homo sapiens) = target: T3, OR1E1 (Homo sapiens) (UniProt P30953)
T3 sequence (whole entry): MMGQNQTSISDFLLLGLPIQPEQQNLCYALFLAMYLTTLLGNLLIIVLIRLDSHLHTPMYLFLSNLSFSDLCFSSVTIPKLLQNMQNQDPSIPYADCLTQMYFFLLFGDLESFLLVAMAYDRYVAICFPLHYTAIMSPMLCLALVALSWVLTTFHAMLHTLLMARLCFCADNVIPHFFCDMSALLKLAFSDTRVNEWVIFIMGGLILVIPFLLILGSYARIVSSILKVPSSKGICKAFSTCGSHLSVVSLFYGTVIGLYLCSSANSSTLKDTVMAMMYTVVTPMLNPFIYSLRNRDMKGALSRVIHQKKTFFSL
In short: as §1

OR1E2 (Homo sapiens) = target: T4, OR1E2 (Homo sapiens) (UniProt P47887)
T4 sequence (whole entry): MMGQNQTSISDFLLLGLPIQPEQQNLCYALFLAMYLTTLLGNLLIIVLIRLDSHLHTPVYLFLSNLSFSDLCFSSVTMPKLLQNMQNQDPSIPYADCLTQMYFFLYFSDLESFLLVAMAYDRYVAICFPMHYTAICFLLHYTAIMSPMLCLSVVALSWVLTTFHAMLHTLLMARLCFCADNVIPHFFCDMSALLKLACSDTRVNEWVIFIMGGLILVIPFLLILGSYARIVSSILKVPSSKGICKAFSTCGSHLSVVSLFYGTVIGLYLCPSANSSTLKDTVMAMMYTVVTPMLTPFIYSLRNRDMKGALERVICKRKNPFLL
In short: as §1

OR1F1 (Homo sapiens) = target: T5, OR1F1 (Homo sapiens) (UniProt O43749)
T5 sequence (whole entry): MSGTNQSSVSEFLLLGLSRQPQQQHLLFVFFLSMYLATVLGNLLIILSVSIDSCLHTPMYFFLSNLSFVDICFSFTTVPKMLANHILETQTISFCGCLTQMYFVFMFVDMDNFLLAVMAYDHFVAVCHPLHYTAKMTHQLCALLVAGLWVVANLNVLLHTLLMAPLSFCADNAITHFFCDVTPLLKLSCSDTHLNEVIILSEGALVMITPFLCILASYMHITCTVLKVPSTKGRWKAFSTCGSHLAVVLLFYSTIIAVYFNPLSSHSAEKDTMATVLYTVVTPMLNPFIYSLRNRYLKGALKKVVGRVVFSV
In short: as §1

OR1F12P (Homo sapiens) = target: T6, OR1F12P (Homo sapiens) (UniProt Q8NHA8)
T6 sequence (whole entry): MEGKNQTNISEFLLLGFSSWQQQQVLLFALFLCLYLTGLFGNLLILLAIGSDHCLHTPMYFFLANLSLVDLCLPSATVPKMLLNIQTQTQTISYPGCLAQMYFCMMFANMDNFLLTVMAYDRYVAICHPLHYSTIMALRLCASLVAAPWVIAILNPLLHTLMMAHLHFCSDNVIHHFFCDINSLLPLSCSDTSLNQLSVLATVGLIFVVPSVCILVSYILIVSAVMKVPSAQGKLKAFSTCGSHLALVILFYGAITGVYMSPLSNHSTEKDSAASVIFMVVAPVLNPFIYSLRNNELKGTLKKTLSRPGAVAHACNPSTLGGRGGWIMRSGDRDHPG
In short: as §1

OR1G1 (Homo sapiens) = target: T7, OR1G1 (Homo sapiens) (UniProt P47890)
T7 sequence (whole entry): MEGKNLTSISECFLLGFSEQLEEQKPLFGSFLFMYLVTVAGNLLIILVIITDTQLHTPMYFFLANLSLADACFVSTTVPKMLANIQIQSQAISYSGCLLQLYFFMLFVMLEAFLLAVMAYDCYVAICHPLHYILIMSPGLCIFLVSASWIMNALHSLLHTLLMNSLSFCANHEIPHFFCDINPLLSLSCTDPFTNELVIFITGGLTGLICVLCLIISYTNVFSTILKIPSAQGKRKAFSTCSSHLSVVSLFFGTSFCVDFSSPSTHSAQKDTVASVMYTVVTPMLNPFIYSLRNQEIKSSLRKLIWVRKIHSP
In short: as §1

OR1I1 (Homo sapiens) = target: T8, OR1I1 (Homo sapiens) (UniProt O60431)
T8 sequence (whole entry): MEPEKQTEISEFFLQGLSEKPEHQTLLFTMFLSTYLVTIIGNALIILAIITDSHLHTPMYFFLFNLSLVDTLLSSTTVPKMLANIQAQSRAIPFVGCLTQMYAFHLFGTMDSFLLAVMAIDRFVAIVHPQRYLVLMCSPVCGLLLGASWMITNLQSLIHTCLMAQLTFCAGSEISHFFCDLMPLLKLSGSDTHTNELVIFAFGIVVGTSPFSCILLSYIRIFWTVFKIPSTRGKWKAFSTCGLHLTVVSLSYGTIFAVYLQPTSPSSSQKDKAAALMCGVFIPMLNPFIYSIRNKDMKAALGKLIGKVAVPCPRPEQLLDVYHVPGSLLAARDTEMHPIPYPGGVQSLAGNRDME
In short: as §1

OR1J1 (Homo sapiens) = target: T9, OR1J1 (Homo sapiens) (UniProt Q8NGS3)
T9 sequence (whole entry): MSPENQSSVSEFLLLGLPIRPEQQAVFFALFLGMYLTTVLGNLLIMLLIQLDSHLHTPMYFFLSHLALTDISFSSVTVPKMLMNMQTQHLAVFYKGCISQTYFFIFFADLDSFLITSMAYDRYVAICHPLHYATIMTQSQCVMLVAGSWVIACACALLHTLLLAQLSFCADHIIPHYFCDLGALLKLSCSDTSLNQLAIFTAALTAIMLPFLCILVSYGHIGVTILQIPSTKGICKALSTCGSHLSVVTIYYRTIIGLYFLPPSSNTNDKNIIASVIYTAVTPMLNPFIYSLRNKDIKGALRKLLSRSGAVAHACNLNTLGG
In short: as §1

OR1J2 (Homo sapiens) = target: T10, OR1J2 (Homo sapiens) (UniProt Q8NGS2)
T10 sequence (whole entry): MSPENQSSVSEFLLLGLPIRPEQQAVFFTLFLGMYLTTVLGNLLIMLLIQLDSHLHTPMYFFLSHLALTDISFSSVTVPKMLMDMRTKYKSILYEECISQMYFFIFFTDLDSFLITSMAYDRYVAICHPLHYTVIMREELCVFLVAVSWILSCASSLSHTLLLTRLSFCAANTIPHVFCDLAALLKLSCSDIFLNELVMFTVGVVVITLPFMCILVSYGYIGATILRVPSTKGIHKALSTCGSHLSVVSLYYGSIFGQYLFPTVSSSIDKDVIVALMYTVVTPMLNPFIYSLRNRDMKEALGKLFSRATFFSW
In short: as §1

OR1J4 (Homo sapiens) = target: T11, OR1J4 (Homo sapiens) (UniProt Q8NGS1)
T11 sequence (whole entry): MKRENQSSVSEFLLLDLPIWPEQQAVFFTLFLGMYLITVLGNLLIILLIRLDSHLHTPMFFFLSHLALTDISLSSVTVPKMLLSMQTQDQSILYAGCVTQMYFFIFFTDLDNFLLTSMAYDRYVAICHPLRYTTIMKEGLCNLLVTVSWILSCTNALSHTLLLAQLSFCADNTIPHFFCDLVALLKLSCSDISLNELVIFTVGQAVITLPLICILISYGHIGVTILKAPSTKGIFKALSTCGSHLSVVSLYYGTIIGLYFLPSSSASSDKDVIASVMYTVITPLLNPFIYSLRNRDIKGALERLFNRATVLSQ
In short: as §1

OR1K1 (Homo sapiens) = target: T12, OR1K1 (Homo sapiens) (UniProt Q8NGR3)
T12 sequence (whole entry): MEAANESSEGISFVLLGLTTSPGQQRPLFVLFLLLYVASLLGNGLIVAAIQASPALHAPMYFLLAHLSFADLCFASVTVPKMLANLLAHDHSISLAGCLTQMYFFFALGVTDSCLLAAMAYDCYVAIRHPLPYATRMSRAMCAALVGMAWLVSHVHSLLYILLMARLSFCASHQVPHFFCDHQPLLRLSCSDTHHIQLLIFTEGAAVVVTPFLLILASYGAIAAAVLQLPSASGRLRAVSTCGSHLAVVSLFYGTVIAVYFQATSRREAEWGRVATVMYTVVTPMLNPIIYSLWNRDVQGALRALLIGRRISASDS
In short: as §1

OR1L1 (Homo sapiens) = target: T13, OR1L1 (Homo sapiens) (UniProt Q8NH94)
T13 sequence (whole entry): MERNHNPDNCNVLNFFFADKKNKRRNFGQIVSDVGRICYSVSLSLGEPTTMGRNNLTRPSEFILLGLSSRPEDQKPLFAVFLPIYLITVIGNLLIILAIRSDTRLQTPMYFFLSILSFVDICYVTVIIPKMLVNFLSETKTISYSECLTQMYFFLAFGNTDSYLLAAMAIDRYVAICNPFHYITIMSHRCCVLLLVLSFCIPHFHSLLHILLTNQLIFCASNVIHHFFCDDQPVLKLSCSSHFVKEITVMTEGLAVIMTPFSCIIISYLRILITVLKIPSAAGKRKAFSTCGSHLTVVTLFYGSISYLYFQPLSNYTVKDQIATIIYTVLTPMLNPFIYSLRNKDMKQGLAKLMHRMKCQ
In short: as §1

OR1E2 = test system: T14, OR1E2
T14 sequence (whole entry): T4 sequence (whole entry) with C27R
In short: as §1

OR1F1 = test system: T15, OR1F1
T15 sequence (whole entry): T5 sequence (whole entry) with F75S
In short: as §1

OR1L1 = test system: T16, OR1L1
T16 sequence (whole entry): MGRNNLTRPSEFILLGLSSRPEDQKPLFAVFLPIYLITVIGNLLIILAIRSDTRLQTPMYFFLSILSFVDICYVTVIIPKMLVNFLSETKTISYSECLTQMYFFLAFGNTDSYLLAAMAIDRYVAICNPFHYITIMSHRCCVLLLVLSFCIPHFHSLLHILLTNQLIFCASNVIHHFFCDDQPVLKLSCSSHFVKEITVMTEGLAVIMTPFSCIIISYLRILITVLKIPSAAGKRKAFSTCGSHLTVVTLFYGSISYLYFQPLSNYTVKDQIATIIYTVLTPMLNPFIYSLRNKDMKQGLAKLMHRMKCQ
In short: as §1

Measured: odorant receptor agonist call

CC(CO)CS (stereo not drawn)
not listed: OR1E2 | OR1F1 | OR1L1
inactive: all other assays above

CCCCCCCCC(OC(C)=O)OC(C)=O
active: OR1G1 (Homo sapiens)

CCCCCC1COCCC1OC(C)=O (stereo not drawn)
inactive: OR1G1 (Homo sapiens)

C=CC(C)(CCC=C(C)C)OC(C)=O (stereo not drawn)
inactive: OR1G1 (Homo sapiens)

CC(C)=CCCC(C)=CCO
active: OR1G1 (Homo sapiens)

CCCCCC(S)C(C)CO (stereo not drawn)
not listed: OR1E2 | OR1F1 | OR1L1
inactive: all other assays above

Cc1cnc(C)c(C)n1
not listed: OR1D4 (Homo sapiens) | OR1L1 (Homo sapiens)
inactive: all other assays above

CC1=C(O)C(=O)C(C)O1 (stereo not drawn)
not listed: OR1D4 (Homo sapiens) | OR1L1 (Homo sapiens)
inactive: all other assays above
